Kir21 block = inhibitors of mouse Kir2.1 inward-rectifier potassium channel; B-score at 10 µM; HEK293-Kir2.1, FluxOR thallium flux fluorescence; active compounds read low; actives 0.85% (n = 310,000); AID 1672;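 active = fluorescence ratio B-score at or below minus 3 SD of library scores, with starting-brightness B-score within 2 SD, cut at about -4.2 in these data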;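 also: channel flux triggered by added potassium and thallium sulfate stimulus; B-score of peak minus minimum fluorescence over baseline after thallium stimulus; more negative B-score means stronger Kir2.1 block with less thallium influx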
Target sequence (P35561 whole entry, looked up): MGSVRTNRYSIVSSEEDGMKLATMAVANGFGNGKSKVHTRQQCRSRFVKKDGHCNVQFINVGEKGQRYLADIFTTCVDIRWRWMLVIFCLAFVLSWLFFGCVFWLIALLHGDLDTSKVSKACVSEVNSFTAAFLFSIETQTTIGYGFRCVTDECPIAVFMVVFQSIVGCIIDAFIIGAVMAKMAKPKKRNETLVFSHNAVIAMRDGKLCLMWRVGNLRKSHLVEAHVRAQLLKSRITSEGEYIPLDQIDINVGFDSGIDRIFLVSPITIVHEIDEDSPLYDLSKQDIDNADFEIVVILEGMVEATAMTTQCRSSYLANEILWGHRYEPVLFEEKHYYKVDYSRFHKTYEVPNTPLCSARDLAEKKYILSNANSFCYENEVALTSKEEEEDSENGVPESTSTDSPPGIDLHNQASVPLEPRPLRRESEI
DNA FID counter = counter-screen for HCV NS3 helicase inhibitors: DNA intercalator displacement. AID 1845. DNA fluorescent intercalator displacement, fluorescence. actives 0.17% (n = 290,000). inhibition, % at 7.9 µM; in the data active = inhibition above about 37%;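 also: 0% = vehicle and 100% = reference compound; higher means more ethidium bromide displaced from hairpin DNA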
SR-BI DiI-HDL act = enhances SR-BI lipid uptake from DiI-HDL. CHO ldlA[mSR-BI] cells, DiI-HDL uptake fluorescence, 3 h; 100 = double the neutral-control signal. activation, % at 12.5 µM. actives 0.096% (n = 320,000). AID 504775;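 active = mean replicate activation of at least 60% and every replicate at or above 60%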;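 also: 0% = median plate neutral-control signal and 100% = twice that signal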
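Assay system: LDL receptor-deficient CHO ldlA cells overexpressing murine SR-BI / Medium: BSA-supplemented, HEPES-buffered Ham's F12, pH 7.4 / Probe or stimulus: DiI-labelled HDL at 10 µg/mL final / Timing: compound with DiI-HDL co-incubation, 3 h at 37 °C / Technique: bottom-read cell fluorescence after medium removal, ex 550/em 595 nm / Measure: HDL uptake via cellular fluorescence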
SR-BI DiI inh = blocks mouse SR-BI lipid uptake from DiI-HDL | inhibition, % at 12.5 µM | actives 0.96% (n = 320,000) | Q61009 | ldlA[mSR-BI] CHO cells, DiI-HDL uptake fluorescence, 3 h;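 active = mean replicate inhibition of at least 70% and a set share of replicates each scoring 70 or more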;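 also: 0% = median of neutral control wells and 100% = median of positive control wells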
ANO1 block = blocks the mouse calcium-activated chloride channel TMEM16A | Q8BHY3 | HEK293 TMEM16A/YFP iodide influx fluorescence, ionomycin | normalized B-score (activity score, 25-100; higher = stronger inhibition) at 10 µM | AID 588511 | actives 1.2% (n = 310,000);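 active = ratio plate-corrected score three or more library SD toward inhibition, starting fluorescence score within five deviations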;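 also: score derived from kinetic fluorescence span divided by baseline fluorescence per well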
TMEM16A act = mouse TMEM16A channel activation, primary screen | B-score at 10 µM | HEK293 TMEM16A/YFP-H148Q/I152L, iodide quench fluorescence; active compounds read low | AID 623877 | actives 0.3% (n = 340,000) | Q8BHY3;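 active = fluorescence-ratio B-score plate-corrected deviation score at least 3 library SD below zero, with starting fluorescence score within 5 deviations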;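 also: channel opened by trigger with iodide after compound preincubation; score built on the fluorescence ratio of max minus min over baseline; more negative score means more quench and so TMEM16A activation or potentiation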
An asterisk follows results filed as active; i = inactive; nt = not tested or not shown. Only some compounds are listed: those with a hit (about 3% of all), similar ones and a draw of the others.

SMILES	Kir21 block	DNA FID counter	SR-BI DiI-HDL act	SR-BI DiI inh	ANO1 block	TMEM16A act
CCOc1cc(N2CCOCC2)c(OCC)cc1NC(=O)COc1ncnc2ccccc12	-0.68	-20	-17	17	i	i
O=[N+]([O-])c1ccccc1-c1ccc(/C=N/n2cnnc2)o1	0.18	4	30	-30	i	i
Cc1ccc(/C=N/NC(=O)CNC(=O)c2cccs2)o1	-5.5*	-1	4	-4	i	i
Cc1cccc(NC(=S)N(CCCN2CCCC2)Cc2cccn2Cc2ccc(Cl)cc2)c1	-5.3*	33	14	-14	i	i
CCCCCCCCCCCCN1[C@@H](CC(=O)O)c2cc(F)ccc2S1(=O)=O	-0.17	nt	12	-12	100*	i
COCn1c(-c2ccc(OC)cc2)nc2ccccc21	0.04	-6	-11	11	i	i
CCc1nn(C(CC)C(=O)NCC(C)c2ccccc2)c(=O)c2cc3occc3n12 (stereo unspecified)	0.23	-34	-6	6	nt	i
CN(Cc1cccs1)C(=O)CCCc1c[nH]c2ccccc12	0.64	-27	-12	12	i	-6.3*
CCCn1c(SCC(=O)c2cc(C)n(-c3ccc4c(c3)OCO4)c2C)n[nH]c1=O	-6.7*	-24	1	-1	i	i
O=C(CSCc1ccc(Cl)cc1)Nc1cc([N+](=O)[O-])ccc1O	-1.3	0	-14	14	i	i
Cn1cc(C(=O)c2ccc(Cl)cc2Cl)cc1C(=O)N/N=C(\N)COc1ccc(Cl)cc1Cl	2.6	-20	-83	83*	i	i
COc1ccc2ccccc2c1C(O)c1nccn1C (stereo unspecified)	-1	45*	25	-25	i	i
CCOc1ccc(NCc2nnc(SCC(=O)Nc3nc(-c4ccccc4)cs3)n2-c2ccccc2)cc1	-0.11	-3	-75	75*	i	i
COc1cccc(C(=O)/C=C/Nc2cc(C)ccc2O)c1	-1.4	-27	-92	92*	i	i
C/C=C(\C)C(=O)OC1[C@H](OC(C)=O)C2(CO)C(CC1(C)C)C1=CCC3C4(C)CCC(O[C@@H]5O[C@H](C(=O)O)[C@@H](O[C@@H]6O[C@H](CO)[C@@H](O)[C@H](O)[C@H]6O)[C@H](O)[C@H]5O[C@H]5O[C@H](CO)[C@@H](O)[C@H](O)[C@H]5O)[C@](C)(CO)C4CCC3(C)[C@]1(C)C[C@H]2O (stereo partly specified)	nt	nt	2	-2	nt	-16*
CC(C)c1ccc(/C=C(\c2nc3ccccc3[nH]2)S(=O)(=O)c2ccccc2)cc1	-0.22	-22	9	-9	i	i
COc1ccc(NC(=O)CCNS(=O)(=O)c2cc(Br)cnc2N)c(OC)c1	0.56	-12	0	0	i	i
CCc1nnc(SCC(=O)Nc2nc(C)c(C(=O)N(C)C)s2)n1CC	-0.06	-4	32	-32	i	i
COc1cccc(N2[C@@H](CC(=O)O)c3ccccc3S2(=O)=O)c1	0.19	nt	13	-13	i	i
Cc1ccc(O)c(Nc2c3ccccc3nc3ccccc23)c1	-3.6	5	-15	15	25*	i
O=C(O)COc1ccc(Cl)cc1C1CCCCC1	nt	nt	11	-11	nt	i
NS(=O)(=O)c1ccc(NCc2cc(Cl)ccc2OCc2ccc(F)cc2)cc1	-2.3	-6	-26	26	25*	i
COc1cc(/C=N/O)cc(Br)c1OCc1ccc(Cl)cc1	0.68	2	-19	19	i	i
Cc1cc(O)c(-c2cc(O)c(C)cc2O)cc1O	-4.8*	4	5	-5	i	i
COc1ccc(C(CCNCc2ccc(N(C)C)cc2)c2ccccc2OC)cc1 (stereo unspecified)	-3.4	12	12	-12	i	i
SMILES	Kir21 block	DNA FID counter	SR-BI DiI-HDL act	SR-BI DiI inh	ANO1 block	TMEM16A act
COc1cc(CNn2c(C)n[nH]c2=S)cc(Br)c1OCc1ccc(F)cc1	-2.8	-39	-16	16	i	i
COc1ccccc1-c1c(C)oc2cc(OC(=O)c3ccco3)ccc2c1=O	-9.2*	-12	-37	37	i	i
CCOC(=O)CC(=O)CSc1nc2c(sc(=S)n2-c2ccc(OCC)cc2)c(=O)[nH]1	-0.43	-34	-32	32	i	i
Cc1cc(C)c(C)c(OCCOCCNCc2ccccc2)c1	-9.1*	31	19	-19	i	i
CCOc1cc(C)c(-c2onc(C(F)(F)F)c2-c2csc(C)n2)c(O)c1	-0.57	-16	15	-15	100*	i
COc1ccc(-c2sc3cc4c(cc3c2C#CCO)OCO4)cc1	nt	nt	-63	63	nt	i
COc1ccc(C=NN=C2c3ccccc3-c3ccccc32)cc1OC	nt	nt	-79	79*	nt	i
CC(C)Oc1ccc(C(CCN)C2CCCCC2)cc1 (stereo unspecified)	-8.3*	21	5	-5	i	i
O=C(OCc1cc(=O)oc2cc(O)ccc12)c1cc(S(=O)(=O)N2CCOCC2)ccc1F	0.76	nt	-40	40	i	i
COc1ccc(-n2c(C)c(C)c3c(NCCCO)ncnc32)cc1	0	-28	16	-16	i	i
COCc1cc(N2CCOCC2)nc(-c2ccccc2)n1	-0.02	1	-38	38	i	i
CC(O)[C@H]1CNCCN1CCc1cccc(F)c1 (stereo partly specified)	-2.3	nt	-1	1	i	-15*
CCOC(=O)c1c(NC(=O)CCNCc2ccco2)sc2c1CCC2	-17*	13	nt	nt	i	nt
Nc1c(C(=O)Nc2ccccc2)sc2nc3c(c(-c4ccco4)c12)CCCC3	0.11	-6	-32	32	i	i
NS(=O)(=O)c1ccc(CCNCc2cc(Br)ccc2OCc2ccccc2)cc1	-8.2*	13	-6	6	100*	i
COC(=O)C12OCC34C(CC5C(C)=C(O)C(=O)CC5(C)C3C(O)C1O)OC(=O)C(OC(=O)C=C(C)C)C24 (stereo unspecified)	nt	nt	6	-6	nt	i
CC1(C)CC(=O)C=C(c2ccc3[nH]ccc3c2)C1	-0.73	nt	-12	12	i	i
CCCN1C(=O)/C(=C/c2ccc(N3CCCC3)c(C)c2)NC1=S	-4	-6	-87	87*	i	i
O=C1c2ccccc2NC(c2ccco2)N1/N=C/c1ccco1 (stereo unspecified)	1	-2	13	-13	i	i
Cn1nc(N2CCN(S(=O)(=O)c3ccccc3)CC2)c(=O)n(C)c1=O	nt	nt	-2	2	nt	-29*
Cc1cccc(NC(=S)NNC(=O)Cc2ccccc2)c1	-3.3	-3	211*	-211	i	i

Screens (PubChem)
